Data as given in ChEMBL document CHEMBL5247650, “New Dual Inhibitors of Bacterial Topoisomerases with Broad-Spectrum Antibacterial Activity and In Vivo Efficacy against Vancomycin-Intermediate Staphylococcus aureus” (J Med Chem, 2023).
Values after ≈ are worked out from the molar mass of the structure shown. Active and inactive are the calls of the source. The calls are words filed in the database; no cut-off is given here.

What was measured:
Enterococcus faecium = experiment: Antibacterial activity against Enterococcus faecium ATCC 700221 assessed as bacterial growth inhibition incubated for 18 hrs by microplate reader based analysis; assay type: functional
Staphylococcus aureus [1] = experiment: Antibacterial activity against Methicillin-resistant Staphylococcus aureus ATCC 43300 assessed as bacterial growth inhibition incubated for 18 hrs by microplate reader based analysis; assay type: functional
Outline: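 Cation-adjusted Mueller Hinton broth II; strains grown overnight on agar then broth at 37 °C. Two-fold 12-step serial dilutions from DMSO stocks (final DMSO at most 0.64%), 5 × 10^4 cells per well, three parallel replicates, 37 °C with 150 rpm shaking for 18 h.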

Enterococcus faecalis = experiment: Antibacterial activity against Enterococcus faecalis ATCC 29212 assessed as bacterial growth inhibition incubated for 18 hrs by microplate reader based analysis; assay type: functional
Staphylococcus aureus [2] = experiment: Antibacterial activity against Vancomycin-intermediate Staphylococcus aureus ATCC 700699 assessed as bacterial growth inhibition incubated for 18 hrs by microplate reader based analysis; assay type: functional
Staphylococcus aureus [3] = experiment: Antibacterial activity against Staphylococcus aureus ATCC 29213 assessed as bacterial growth inhibition incubated for 18 hrs by microplate reader based analysis; assay type: functional
Acinetobacter baumannii [4] = experiment: Antibacterial activity against clinical isolate Acinetobacter baumannii assessed as bacterial growth inhibition at 4 ug/ml by CLSI based broth microdilution method relative to control; assay type: functional, organism-based; conditions: dose 4.0 µg/ml
Outline: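 Hungarian clinical isolates and control strains were tested by the same CLSI broth microdilution procedure (MHBII, OD600 read-out after 18 h at 37 °C), run in 384-well plates.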

[5] = Plasma protein binding in CD-1 mouse assessed as unbound fraction at 5 uM incubated for 4 hrs by equilibrium dialysis method; assay type: ADME, cell-free
Outline: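 Equilibrium dialysis in pooled male CD-1 mouse plasma. Compound at 5 μM (0.5% DMSO), two replicates, 4 h at 37 °C, sampled at 0 min and 4 h. Buffer and plasma aliquots were matrix-matched, quenched with acetonitrile/methanol (2:1) containing internal standard, and analysed by LC–MS/MS. Caffeine, verapamil and nicardipine served as binding controls.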

Acinetobacter baumannii [6] = experiment: Antibacterial activity against clinical isolate Acinetobacter baumannii assessed as bacterial growth inhibition at 32 ug/ml by CLSI based broth microdilution method relative to control; assay type: functional
Klebsiella pneumoniae = experiment: Antibacterial activity against Klebsiella pneumoniae ATCC 10031 assessed as bacterial growth inhibition incubated for 18 hrs by microplate reader based analysis; assay type: functional
[7] = Inhibition of Escherichia coli DNA topoisomerase 4 relaxation
Acinetobacter baumannii [8] = experiment: Antibacterial activity against Acinetobacter baumannii ATCC 17978 assessed as bacterial growth inhibition incubated for 18 hrs by microplate reader based analysis; assay type: functional
Enterobacter cloacae = experiment: Antibacterial activity against Enterobacter cloacae subsp. cloacae ATCC 13047 assessed as bacterial growth inhibition incubated for 18 hrs by microplate reader based analysis; assay type: functional
Escherichia coli = experiment: Antibacterial activity against Escherichia coli ATCC 25922 assessed as bacterial growth inhibition incubated for 18 hrs by microplate reader based analysis; assay type: functional
Pseudomonas aeruginosa = experiment: Antibacterial activity against Pseudomonas aeruginosa ATCC 27853 assessed as bacterial growth inhibition incubated for 18 hrs by microplate reader based analysis; assay type: functional
DNA gyrase = DNA gyrase (Escherichia coli, UniProt P0AES4+P0AES6); experiment: Inhibition of Escherichia coli DNA gyrase supercoiling; assay type: protein-complex assay
Outline: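 E. coli gyrase supercoiling measured in a high-throughput plate assay from a commercial kit. Seven inhibitor concentrations; IC50 fitted from the curve, mean of three independent experiments.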

Acinetobacter baumannii [9] = experiment: Antibacterial activity against multi-drug resistant Acinetobacter baumannii assessed as bacterial growth inhibition by CLSI based broth microdilution method; assay type: functional
Acinetobacter baumannii [10] = experiment: Antibacterial activity against non multi-drug resistant Acinetobacter baumannii assessed as bacterial growth inhibition at 8 ug/ml by CLSI based broth microdilution method relative to control; assay type: functional; parameters: scale not given: the % may be the effect or the level left; conditions: dose 8 µg/ml
Outline: (§1)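 Panel of 100 A. baumannii strains of diverse geographic origin, 50 MDR and 50 non-MDR. Tested at a contract lab by broth microdilution following CLSI guidelines. Read-out is the percentage of strains inhibited at each concentration.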

Acinetobacter baumannii [11] = experiment: Antibacterial activity against multi-drug resistant Acinetobacter baumannii assessed as bacterial growth inhibition at 8 ug/ml by CLSI based broth microdilution method relative to control; assay type: functional; parameters: scale not given: the % may be the effect or the level left; conditions: dose 8 µg/ml; outline: as §1
HepG2 [12] = experiment: Cytotoxicity against human HepG2 cells assessed as reduction in cell growth upto 100 uM incubated for 72 hrs by MTS assay; assay type: toxicity, cell-based; conditions: hepg2, 72 h
[13] = target: T1, Voltage-gated inwardly rectifying potassium channel KCNH2 (Homo sapiens, UniProt Q12809); experiment: Inhibition of hERG channel expressed in HEK293 cells at -40 mV holding potential by whole-cell voltage clamp method; assay type: toxicity, cell-based
[14] = Hemolytic activity in human RBC assessed as hemolysis at 100 uM incubated for 45 mins under shaking condition by spectrophotometer analysis; assay type: toxicity, cell-based; conditions: erythrocyte
HepG2 [15] = experiment: Mitotoxicity in human HepG2 cells upto 1000 uM incubated for 24 hrs by glu/gal assay; assay type: toxicity, cell-based; conditions: hepg2, 24 h
[16] = Genotoxicity in CHO-K1 cells upto 100 uM incubated for 24 hrs in absence of rat liver S9 fraction by micronucleus test; assay type: toxicity, cell-based, Cricetulus griseus; conditions: chinese hamster, cho-k1, 24 h
HepG2 [17] = experiment: Cytotoxicity against human HepG2 cells assessed as reduction in cell growth upto 100 uM incubated for 72 hrs in absence of fetal bovine serum by MTS assay; assay type: toxicity, cell-based; conditions: hepg2, 72 h
MCF7 [18] = experiment: Cytotoxicity against human MCF7 cells assessed as reduction in cell growth upto 100 uM incubated for 72 hrs by MTS assay; assay type: toxicity, cell-based; conditions: mcf7, 72 h
MCF7 [19] = experiment: Cytotoxicity against human MCF7 cells assessed as reduction in cell growth upto 100 uM incubated for 72 hrs in absence of fetal bovine serum by MTS assay; assay type: toxicity, cell-based; conditions: mcf7, 72 h
[20] = Genotoxicity in CHO-K1 cells up to 50 uM incubated for 24 hrs in presence of rat liver S9 fraction by micronucleus test; assay type: toxicity, subcellular, Cricetulus griseus; conditions: chinese hamster, s9, 24 h
[21] = target: T1, Voltage-gated inwardly rectifying potassium channel KCNH2; experiment: Inhibition of hERG potassium ion channel expressed in CHO cells at 50 microM by patch-clamp method; assay type: toxicity, cell-based
[22] = target: Sodium channel protein type 5 subunit alpha (Homo sapiens, UniProt Q14524); experiment: Inhibition of Nav1.5 ion channel (unknown origin) expressed in CHO cells at 10 microM by patch-clamp method; assay type: cell-based
[23] = Metabolic stability in human liver microsomes assessed as intrinsic clearance […] at 1 uM measured upto 60 mins by LC-MS/MS analysis; assay type: ADME, Microsome; conditions: 1 h
Outline: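 Pooled human liver microsomes at 0.5 mg/mL in 100 mM KPO4 pH 7.4, compound at 1 μM final. Started with 1 mM NADPH; sampled at 0, 5, 10, 20, 40 and 60 min. Quenched with cold acetonitrile plus internal standard; parent remaining measured by LC–MS/MS. Intrinsic clearance calculated by the Obach approach with literature scaling factors.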

Topoisomerase IV = Topoisomerase IV (Staphylococcus aureus, UniProt P0C1S7+P0C1U9); experiment: Inhibition of Staphylococcus aureus topoisomerase 4 decatenation incubated for 30 mins in presence of ATP by ethidium bromide staining based analysis; assay type: protein-complex assay
[24] = Inhibition of Acinetobacter baumannii topoisomerase 4 decatenation incubated for 30 mins in presence of ATP by ethidium bromide staining based analysis
[25] = Inhibition of Pseudomonas aeruginosa topoisomerase 4 decatenation incubated for 30 mins in presence of ATP by ethidium bromide staining based analysis
[26] = Thermodynamic solubility of compound in 100 mM PBS buffer at pH 7.4 incubated for 48 hrs under shaking condition by LC-MS/MS analysis; assay type: physicochemical; conditions: read-out: Therm_solubility

T1 sequence (Q12809 whole entry): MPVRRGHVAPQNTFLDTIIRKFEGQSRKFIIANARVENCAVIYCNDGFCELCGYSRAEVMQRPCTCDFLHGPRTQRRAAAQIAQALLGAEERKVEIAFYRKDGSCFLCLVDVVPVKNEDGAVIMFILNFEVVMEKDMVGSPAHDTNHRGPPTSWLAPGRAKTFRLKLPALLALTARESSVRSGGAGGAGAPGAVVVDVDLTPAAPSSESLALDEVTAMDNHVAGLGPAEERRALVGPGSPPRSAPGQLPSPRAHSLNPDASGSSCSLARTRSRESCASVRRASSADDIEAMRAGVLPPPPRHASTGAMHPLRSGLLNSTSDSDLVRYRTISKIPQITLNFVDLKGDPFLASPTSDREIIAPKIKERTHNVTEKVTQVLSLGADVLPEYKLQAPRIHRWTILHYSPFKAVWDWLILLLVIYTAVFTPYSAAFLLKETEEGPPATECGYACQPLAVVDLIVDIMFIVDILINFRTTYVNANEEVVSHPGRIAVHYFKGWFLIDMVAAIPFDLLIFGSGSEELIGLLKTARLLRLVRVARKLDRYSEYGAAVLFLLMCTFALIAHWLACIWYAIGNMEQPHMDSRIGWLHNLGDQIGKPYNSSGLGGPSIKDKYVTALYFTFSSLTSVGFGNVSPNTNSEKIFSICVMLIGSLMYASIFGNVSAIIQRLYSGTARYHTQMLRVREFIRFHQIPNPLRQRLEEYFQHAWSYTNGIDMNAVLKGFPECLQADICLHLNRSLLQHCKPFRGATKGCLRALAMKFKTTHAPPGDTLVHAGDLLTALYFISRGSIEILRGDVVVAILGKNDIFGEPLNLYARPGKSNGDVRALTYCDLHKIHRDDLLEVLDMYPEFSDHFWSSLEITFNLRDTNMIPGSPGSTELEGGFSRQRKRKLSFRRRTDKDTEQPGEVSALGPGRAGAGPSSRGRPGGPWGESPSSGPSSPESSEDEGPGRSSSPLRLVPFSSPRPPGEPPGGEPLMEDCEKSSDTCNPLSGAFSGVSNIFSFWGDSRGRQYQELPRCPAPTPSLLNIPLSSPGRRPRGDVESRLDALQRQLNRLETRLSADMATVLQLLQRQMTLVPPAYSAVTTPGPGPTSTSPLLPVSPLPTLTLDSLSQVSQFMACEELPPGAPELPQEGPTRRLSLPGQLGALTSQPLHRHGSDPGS
Chain of Topoisomerase IV (P0C1U9 whole entry): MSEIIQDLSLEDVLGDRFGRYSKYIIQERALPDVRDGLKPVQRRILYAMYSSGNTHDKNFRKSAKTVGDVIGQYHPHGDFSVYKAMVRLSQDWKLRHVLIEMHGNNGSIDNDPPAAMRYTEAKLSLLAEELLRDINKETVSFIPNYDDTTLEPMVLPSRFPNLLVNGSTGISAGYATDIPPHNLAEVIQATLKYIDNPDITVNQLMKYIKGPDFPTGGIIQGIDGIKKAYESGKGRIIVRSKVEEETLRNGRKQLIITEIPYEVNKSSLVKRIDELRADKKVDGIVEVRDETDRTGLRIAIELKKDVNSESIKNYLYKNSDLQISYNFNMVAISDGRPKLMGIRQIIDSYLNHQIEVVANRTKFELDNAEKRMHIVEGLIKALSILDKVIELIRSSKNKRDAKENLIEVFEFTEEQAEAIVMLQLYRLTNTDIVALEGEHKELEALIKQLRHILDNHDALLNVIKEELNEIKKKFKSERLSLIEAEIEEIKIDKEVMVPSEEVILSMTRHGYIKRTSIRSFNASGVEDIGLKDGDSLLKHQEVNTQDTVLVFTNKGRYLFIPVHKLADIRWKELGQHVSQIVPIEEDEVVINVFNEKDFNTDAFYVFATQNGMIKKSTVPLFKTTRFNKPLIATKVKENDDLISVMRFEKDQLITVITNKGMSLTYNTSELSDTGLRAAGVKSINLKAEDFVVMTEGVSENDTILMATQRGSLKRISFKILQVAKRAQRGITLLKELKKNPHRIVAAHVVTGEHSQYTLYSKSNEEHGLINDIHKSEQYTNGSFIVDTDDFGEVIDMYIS
Chain of Topoisomerase IV (P0C1S7 whole entry): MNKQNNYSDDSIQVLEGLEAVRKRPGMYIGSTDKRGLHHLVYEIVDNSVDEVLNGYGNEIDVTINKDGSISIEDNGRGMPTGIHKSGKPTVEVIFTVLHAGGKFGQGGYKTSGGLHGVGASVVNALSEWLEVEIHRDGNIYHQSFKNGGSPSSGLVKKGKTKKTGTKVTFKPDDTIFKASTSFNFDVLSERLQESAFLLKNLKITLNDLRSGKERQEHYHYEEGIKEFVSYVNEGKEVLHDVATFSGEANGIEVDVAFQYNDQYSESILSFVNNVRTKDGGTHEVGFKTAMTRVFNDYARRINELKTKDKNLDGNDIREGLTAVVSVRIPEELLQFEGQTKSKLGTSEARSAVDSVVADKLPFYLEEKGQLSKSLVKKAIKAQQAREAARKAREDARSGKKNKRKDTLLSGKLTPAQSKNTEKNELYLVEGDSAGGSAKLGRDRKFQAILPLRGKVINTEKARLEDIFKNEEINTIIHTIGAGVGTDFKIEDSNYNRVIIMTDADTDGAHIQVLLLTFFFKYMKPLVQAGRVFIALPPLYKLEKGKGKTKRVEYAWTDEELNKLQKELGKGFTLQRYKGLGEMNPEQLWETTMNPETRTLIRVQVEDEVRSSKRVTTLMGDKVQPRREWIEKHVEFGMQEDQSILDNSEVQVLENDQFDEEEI
Chain of Sodium channel protein type 5 subunit alpha (Q14524 whole entry): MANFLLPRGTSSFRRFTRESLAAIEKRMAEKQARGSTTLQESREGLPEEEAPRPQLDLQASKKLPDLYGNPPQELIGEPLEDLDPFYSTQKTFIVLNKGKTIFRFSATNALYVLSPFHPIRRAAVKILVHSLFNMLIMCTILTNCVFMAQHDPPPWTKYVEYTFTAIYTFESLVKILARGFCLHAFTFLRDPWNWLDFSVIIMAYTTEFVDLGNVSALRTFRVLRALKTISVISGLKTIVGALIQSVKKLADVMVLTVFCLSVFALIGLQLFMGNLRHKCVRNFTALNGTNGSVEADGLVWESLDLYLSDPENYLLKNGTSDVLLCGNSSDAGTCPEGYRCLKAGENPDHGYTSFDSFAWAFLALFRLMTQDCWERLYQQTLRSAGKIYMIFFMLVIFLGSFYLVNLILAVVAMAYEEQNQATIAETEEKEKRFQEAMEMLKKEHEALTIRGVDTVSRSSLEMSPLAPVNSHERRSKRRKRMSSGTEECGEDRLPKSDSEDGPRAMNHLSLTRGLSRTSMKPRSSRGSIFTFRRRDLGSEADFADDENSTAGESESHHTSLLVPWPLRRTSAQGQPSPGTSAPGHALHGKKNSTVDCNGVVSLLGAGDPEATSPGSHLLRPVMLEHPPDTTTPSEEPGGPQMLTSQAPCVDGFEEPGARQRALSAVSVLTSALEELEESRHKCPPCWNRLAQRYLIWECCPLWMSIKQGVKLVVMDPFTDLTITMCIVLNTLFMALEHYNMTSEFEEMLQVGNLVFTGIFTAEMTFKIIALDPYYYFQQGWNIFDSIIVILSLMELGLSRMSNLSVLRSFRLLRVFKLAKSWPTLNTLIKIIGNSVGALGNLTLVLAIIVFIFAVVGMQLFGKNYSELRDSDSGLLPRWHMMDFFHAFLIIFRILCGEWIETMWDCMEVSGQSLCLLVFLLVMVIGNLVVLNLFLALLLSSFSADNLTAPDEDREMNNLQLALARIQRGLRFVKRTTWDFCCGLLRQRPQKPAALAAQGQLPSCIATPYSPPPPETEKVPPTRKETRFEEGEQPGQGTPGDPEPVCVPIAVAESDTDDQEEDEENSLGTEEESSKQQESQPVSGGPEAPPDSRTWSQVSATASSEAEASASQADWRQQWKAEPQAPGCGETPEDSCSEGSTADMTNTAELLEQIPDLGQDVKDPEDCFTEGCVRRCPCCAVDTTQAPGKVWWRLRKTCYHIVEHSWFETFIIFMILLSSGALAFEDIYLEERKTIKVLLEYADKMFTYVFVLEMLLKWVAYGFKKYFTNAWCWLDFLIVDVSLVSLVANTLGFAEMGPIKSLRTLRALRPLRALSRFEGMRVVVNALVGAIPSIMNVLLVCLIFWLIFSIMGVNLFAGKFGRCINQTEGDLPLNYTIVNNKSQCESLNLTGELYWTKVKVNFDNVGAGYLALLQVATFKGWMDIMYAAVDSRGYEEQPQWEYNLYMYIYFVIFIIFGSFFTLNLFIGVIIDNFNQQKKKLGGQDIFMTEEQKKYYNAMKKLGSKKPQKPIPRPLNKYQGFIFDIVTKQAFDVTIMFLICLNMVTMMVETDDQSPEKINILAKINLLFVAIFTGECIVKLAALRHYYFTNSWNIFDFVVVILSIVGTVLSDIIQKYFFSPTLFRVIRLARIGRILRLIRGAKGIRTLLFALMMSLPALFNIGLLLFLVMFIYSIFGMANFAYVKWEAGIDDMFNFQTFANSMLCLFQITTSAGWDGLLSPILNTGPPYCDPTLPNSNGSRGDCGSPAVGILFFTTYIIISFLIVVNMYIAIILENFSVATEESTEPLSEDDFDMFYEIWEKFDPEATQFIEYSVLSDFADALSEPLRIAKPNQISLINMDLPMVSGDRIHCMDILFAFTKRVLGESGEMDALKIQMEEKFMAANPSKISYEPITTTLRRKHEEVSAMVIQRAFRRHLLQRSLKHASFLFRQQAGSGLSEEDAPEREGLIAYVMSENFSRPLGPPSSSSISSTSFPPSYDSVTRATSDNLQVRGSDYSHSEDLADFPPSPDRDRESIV

Cc1[nH]c(C(=O)Nc2nc3c(N4CCOCC4)cc(C(=O)O)cc3s2)cc1Cl
Activity (Enterococcus faecium): Active | Activity (Staphylococcus aureus [1]): Active | Activity (Enterococcus faecalis): Active | Activity (Staphylococcus aureus [2]): Active | Activity (Staphylococcus aureus [3]): Active

COLISTIN
inhibition (Acinetobacter baumannii [4]): Active

Cc1[nH]c(C(=O)Nc2nc3c(N4CCOC[C@H]4C)cc(C(=O)O)cc3s2)c(Cl)c1Cl
fraction unbound at 4 h, 5 µM [5]: 0.011

C[C@H]1c2cccc(O)c2C(=O)C2=C(O)[C@]3(O)C(=O)C(C(N)=O)=C(O)[C@@H](N(C)C)[C@@H]3[C@@H](O)[C@@H]21 [DOXYCYCLINE]
inhibition at 32 µg/mL (Acinetobacter baumannii [6]): 100%

Cc1[nH]c(C(=O)Nc2nc3c(CN4CCOCC4)cc(C(=O)O)cc3s2)c(Cl)c1Cl
Activity (Klebsiella pneumoniae): inactive | IC50 [7]: 120 nM | Activity (Acinetobacter baumannii [8]): inactive | Activity (Enterobacter cloacae): inactive | Activity (Escherichia coli): inactive | Activity (Pseudomonas aeruginosa): inactive

Cc1[nH]c(C(=O)Nc2nc3c(N4CC[C@H](N)C4)cc(C(=O)O)cc3s2)c(Cl)c1Cl
IC50 [7]: < 100 nM | Activity (Acinetobacter baumannii [8]): inactive | Activity (Enterobacter cloacae): inactive | Activity (Escherichia coli): inactive | Activity (Pseudomonas aeruginosa): inactive

Cc1[nH]c(C(=O)Nc2nc3c(N4CCOC[C@@H]4C)cc(C(=O)O)cc3s2)c(Cl)c1Cl
IC50 (DNA gyrase): 17 nM

CN(C)c1cc(NC(=O)CNC(C)(C)C)c(O)c2c1C[C@H]1C[C@H]3[C@H](N(C)C)C(O)=C(C(N)=O)C(=O)[C@@]3(O)C(O)=C1C2=O [TIGECYCLINE]
MIC (Acinetobacter baumannii [9]): > 16 µg/mL | Activity (Acinetobacter baumannii [10]): 100% | Activity (Acinetobacter baumannii [11]): 100%

Cc1[nH]c(C(=O)Nc2nc3c(N4CCOCC4)cc(C(=O)O)cc3s2)c(Cl)c1Cl
Activity (HepG2 [12]): Non-Toxic | inhibition (INH) [13]: Not Active | Activity [14]: Non-Toxic | Activity (HepG2 [15]): Non-Toxic | Activity [16]: Non-Toxic | Activity (HepG2 [17]): Non-Toxic | Activity (MCF7 [18]): Non-Toxic | Activity (MCF7 [19]): Non-Toxic | Activity [20]: Non-Toxic | inhibition (INH) [21]: Not Active | inhibition (INH) [22]: Not Active | CLint [23]: 13 µL/min

CO[C@@H]1[C@@H](OC(N)=O)[C@@H](O)[C@H](Oc2ccc3c(O)c(NC(=O)c4ccc(O)c(CC=C(C)C)c4)c(=O)oc3c2C)OC1(C)C [NOVOBIOCIN]
IC50 (Topoisomerase IV): 13300 nM | IC50 [24]: 9460 nM | IC50 [25]: 8360 nM

Cc1[nH]c(C(=O)Nc2nc3c(N4CCC(O)CC4)cc(C(=O)O)cc3s2)c(Cl)c1Cl
Activity (Acinetobacter baumannii [8]): inactive | Activity (Enterobacter cloacae): inactive | Activity (Escherichia coli): inactive | Activity (Pseudomonas aeruginosa): inactive

Cc1[nH]c(C(=O)Nc2nc3c(N4CCC(=S)CC4)cc(C(=O)O)cc3s2)c(Cl)c1Cl
IC50 [7]: < 100 nM

COCCCNc1cc(C(=O)O)cc2sc(NC(=O)c3[nH]c(C)c(Cl)c3Cl)nc12.N
MIC (Enterococcus faecium): < 0.0312 µg/mL | MIC (Enterococcus faecalis): < 0.0312 µg/mL

Cc1[nH]c(C(=O)Nc2nc3c(N4C[C@H]5CC[C@@H](C4)O5)cc(C(=O)O)cc3s2)c(Cl)c1Cl
MIC (Enterobacter cloacae): 16 µg/mL (≈ 33.2 µM)

Cc1[nH]c(C(=O)Nc2nc3c(N4[C@@H]5CC[C@H]4COC5)cc(C(=O)O)cc3s2)c(Cl)c1Cl
IC50 [7]: 140 nM | solubility thermodynamic at 48 h [26]: 0.26 µM (≈ 0.125 µg/mL)

Cc1[nH]c(C(=O)Nc2nc3c(N4CCCC4)cc(C(=O)O)cc3s2)c(Cl)c1Cl
IC50 [7]: < 100 nM

Cc1[nH]c(C(=O)Nc2nc3c(N4CCNCC4)cc(C(=O)O)cc3s2)c(Cl)c1Cl
Activity (Klebsiella pneumoniae): inactive | Activity (Acinetobacter baumannii [8]): inactive | Activity (Enterobacter cloacae): inactive | Activity (Escherichia coli): inactive | Activity (Pseudomonas aeruginosa): inactive

Cc1[nH]c(C(=O)Nc2nc3c(N4CCOC4=O)cc(C(=O)O)cc3s2)c(Cl)c1Cl
IC50 [7]: 120 nM

Cc1[nH]c(C(=O)Nc2nc3c(N4CC[C@H](N(C)C)C4)cc(C(=O)O)cc3s2)c(Cl)c1Cl
Activity (Klebsiella pneumoniae): inactive | IC50 [7]: 120 nM | Activity (Acinetobacter baumannii [8]): inactive | Activity (Enterobacter cloacae): inactive | Activity (Escherichia coli): inactive | Activity (Pseudomonas aeruginosa): inactive
